The nature of series [1]: Cytotoxicity against human HepG2 cells assessed as reduction in cell viability after 72 hrs by MTT assay. It is filed as toxicity, cell-based. Put shortly: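 HepG2 hepatocarcinoma cells in RPMI with 10% FBS, L-glutamine, penicillin/streptomycin, 37 °C, 6% CO2. Seeded 5.10^3 cells/well, 24 h attachment, then compounds added from DMSO (final under 0.5% v/v) at various concentrations for 72 h, triplicates. Wells checked microscopically for precipitate. MTT 0.5 mg/mL 2 h, formazan dissolved in DMSO, A570 (ref 630 nm). Viability as % of untreated cells; CC50 from dose–response curve.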

A short description of series [2]: Selectivity index, ratio of CC50 for human HepG2 cells to IC50 for chloroquine/pyrimethamine/proguanil-resistant Plasmodium falciparum K1 infected in human erythrocytes. It is filed as functional.
The subject of a further series is Plasmodium falciparum. In words: Antiplasmodial activity against chloroquine/pyrimethamine/proguanil-resistant Plasmodium falciparum K1 infected in human erythrocytes after 72 hrs by SYBR Green 1 dye based fluorescence spectrophotometric method. The class given is functional, cell-based. Conditions: K1, 72 h.

By CC50 is commonly meant the concentration giving 50% cytotoxicity. One may read the IC50 as the concentration at which inhibition is half-maximal. The low end stands for greater potency in that assay, the high end for weaker potency in that assay.

Regarding `Clc1nc(C(Cl)(Cl)Cl)nc2ccccc12`, the half-maximal cytotoxic concentration (CC50) at 72 h in series [1] was > 125 µM. Further, in series [2], the “Ratio CC50/IC50” value was >2.3.

On to `FC(F)(F)c1cccc(Nc2cc(C(Cl)(Cl)Cl)nc3ccccc23)c1`, for which, in series [1], the half-maximal cytotoxic concentration (CC50) at 72 h was 6.5 µM. In addition, the IC50 with Plasmodium falciparum came to 1300 nM. Besides, the “Ratio CC50/IC50” value in series [2] is listed as 5.

For `Clc1ccc(Sc2nc3ccccc3nc2C(Cl)(Cl)Cl)cc1`, the CC50 at 72 h in series [1] is 38.6 µM. Besides, half-maximal inhibition in the series on Plasmodium falciparum (IC50) was put at 500 nM. For the same compound, the “Ratio CC50/IC50” value in series [2] worked out at 77.2.

On to `Clc1ccc(Nc2cc(C(Cl)(Cl)Cl)nc3ccccc23)c(Cl)c1`, for which the half-maximal cytotoxic concentration (CC50) at 72 h in series [1] was determined as 11.7 µM. In addition, it took 1300 nM to reach half-maximal inhibition with Plasmodium falciparum (IC50). Also, the “Ratio CC50/IC50” value in series [2] is on record as 9.

As for `O=C1C(O)=C([C@H]2CC[C@H](c3ccc(Cl)cc3)CC2)C(=O)c2ccccc21` [ATOVAQUONE], in series [1], the 50% cytotoxic concentration (CC50) at 72 h was > 15.6 µM. Besides, 1 nM corresponded to half-maximal inhibition in the series on Plasmodium falciparum (IC50). For the same compound, in series [2], the “Ratio CC50/IC50” value was 15600.

As for `C[C@H]1c2cccc(O)c2C(=O)C2=C(O)[C@]3(O)C(=O)C(C(N)=O)=C(O)[C@@H](N(C)C)[C@@H]3[C@@H](O)[C@@H]21.O` [DOXYCYCLINE], the “Ratio CC50/IC50” value in series [2] is listed as 3.3.

These data come from ChEMBL document CHEMBL3877253, “Discovery of new hit-molecules targeting Plasmodium falciparum through a global SAR study of the 4-substituted-2-trichloromethylquinazoline antiplasmodial scaffold” (Eur J Med Chem, 2017).
